≈ marks a conversion by molar mass, not a printed value. Calls of active or inactive are those of the source. No cut-off for these calls is given here. Non-standard residues stand in square brackets, D forms with d. Residues, ends and D or L forms follow the SMILES beside them. Trp(5-Cl) = N[C@@H](Cc1c[nH]c2ccc(Cl)cc12)C(=O)O; dAsn(3R-OH) = NC(=O)[C@H](O)[C@@H](N)C(=O)O; aIle = CC[C@@H](C)[C@H](N)C(=O)O; Orn = NCCC[C@H](N)C(=O)O

For one test, the system named is Escherichia coli. Kind of test: Antibacterial activity against Escherichia coli ATCC 25922 after 24 hrs by two fold serial dilution method. Format: functional. In outline: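 Overnight culture grown in Mueller Hinton broth at 37 °C, centrifuged and washed twice in sterile water. Compound dissolved in DMSO, serially 2-fold diluted in MHB from 128 to 0.03 μg/mL, with DMSO held at 1% final. Inoculum 5 × 10^5 cfu/mL final. Incubated 24 h at 37 °C. MIC taken as the lowest concentration inhibiting growth.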

The subject of the next test is A549. The test can be described thus: Cytotoxicity against human A549 cells. Type of test: functional, cell-based.
A further test has as its system Staphylococcus aureus. Kind of test: Antibacterial activity against Staphylococcus aureus ATCC 25923 after 24 hrs by two fold serial dilution method. The note with it: ATCC 25923, 24 h. Type of test: functional. In outline: (§1)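 Bacteria grown overnight in Mueller Hinton broth at 37 °C, centrifuged and washed twice with sterile water. Compounds dissolved in DMSO, then 2-fold serial dilutions 128 to 0.03 μg/mL in broth, final DMSO 1%. Inoculum ~10^7 cfu/mL added to reach final 5 × 10^5 cfu/mL. Incubated 24 h at 37 °C. MIC = lowest concentration inhibiting growth.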

In a further test the test system is Aspergillus fumigatus. Kind of test: Antifungal activity against Aspergillus fumigatus HIC 6094. Type of test: functional, organism-based.
Another test concerns K562. Kind of test: Cytotoxicity against human K562 cells. Type of test: functional, cell-based.
The test system of another test is Enterococcus faecalis. Kind of test: Antibacterial activity against Enterococcus faecalis ATCC 19433 after 24 hrs by two fold serial dilution method. Format: functional. The note with it: ATCC 19433, 24 h. In outline:
as §1

The next test deals with SK-HEP1. The test can be described thus: Cytotoxicity against human SKHEP1 cells. Format: functional, cell-based.
The next test relates to Salmonella typhimurium. Kind of test: Antibacterial activity against Salmonella enterica ATCC 14028 after 24 hrs by two fold serial dilution method. Format: functional. The procedure, abridged: as §1
The next test relates to HCT-116. Kind of test: Cytotoxicity against human HCT116 cells. Format: functional, cell-based.
A further test concerns MDA-MB-231. The test can be described thus: Cytotoxicity against human MDA-MB-231 cells. Format: functional, cell-based.
Test [1] has as its system Trichophyton mentagrophytes. The test can be described thus: Antifungal activity against Trichophyton mentagrophytes IFM 40996. Format: functional, organism-based.
The next test has as its system SNU-638. Kind of test: Cytotoxicity against human SNU638 cells. Type of test: functional, cell-based.
Another test deals with Enterococcus faecium. The test can be described thus: Antibacterial activity against Enterococcus faecium ATCC 19434 after 24 hrs by two fold serial dilution method. Type of test: functional. To be noted: ATCC 19434, 24 h. In outline: as §1
In the next test the test system is Trichophyton rubrum. Kind of test: Antifungal activity against Trichophyton rubrum NBRC 9185. Type of test: functional, organism-based.
Another test concerns Candida albicans. The test can be described thus: Antifungal activity against Candida albicans ATCC 10231. Format: functional, organism-based.

Broadly, the MIC is the least concentration at which growth counts as inhibited. For the compound `CC[C@@H](C)[C@@H]1NC(=O)[C@@H](CC(C)C)NC(=O)[C@@H](C(C)C)NC(=O)[C@H](Cc2c[nH]c3ccc(Cl)cc23)NC(=O)[C@@H](CC(N)=O)NC(=O)[C@H](CCCN)NC1=O`, the MIC entry in the test with Escherichia coli and with Salmonella typhimurium (Salmonella enterica subsp. enterica serovar Typhimurium) was “inactive” each time. Further, the result with A549, with Aspergillus fumigatus, in the test with K562, in the test on SK-HEP1, with HCT-116 and in the test with MDA-MB-231 was inactive. For the same compound, the result (in test [1]; in the test on SNU-638; in the test on Trichophyton rubrum; in the test on Candida albicans) was inactive. The MIC with Staphylococcus aureus is 64 µg/mL (≈ 82.6 µM); in the test on Enterococcus faecalis, 128 µg/mL (≈ 165 µM); with Enterococcus faecium, 128 µg/mL (≈ 165 µM).
`CC[C@@H](C)[C@@H]1NC(=O)[C@@H](CC(C)C)NC(=O)[C@@H](C(C)C)NC(=O)[C@H](Cc2c[nH]c3ccc(Cl)cc23)NC(=O)[C@@H]([C@@H](O)C(N)=O)NC(=O)[C@H](CCCN)NC1=O` (cyclo([Orn][dAsn(3R-OH)][Trp(5-Cl)][dV][dL][aIle])): in the test on Escherichia coli, the MIC entry was “inactive”. The result in the test on A549, in the test on Aspergillus fumigatus, with K562, in the test with SK-HEP1, in the test on HCT-116 and in the test with MDA-MB-231 was inactive. Besides, the result (in [1]; in the test with SNU-638; with Trichophyton rubrum; with Candida albicans) was inactive. For the same compound, the minimum inhibitory concentration (MIC) against Staphylococcus aureus stood at 8 µg/mL (≈ 10.1 µM); against Enterococcus faecalis, 16 µg/mL (≈ 20.2 µM); in the test on Salmonella typhimurium (ATCC 14028, 24 h), 16 µg/mL (≈ 20.2 µM); with Enterococcus faecium, 16 µg/mL (≈ 20.2 µM).
For `CC1(C)S[C@@H]2[C@H](NC(=O)[C@H](N)c3ccccc3)C(=O)N2[C@H]1C(=O)O` [AMPICILLIN], the minimum inhibitory concentration (MIC) in the test with Escherichia coli (ATCC 25922, 24 h) was determined as 8 µg/mL (≈ 22.9 µM); against Staphylococcus aureus, 0.13 µg/mL (≈ 0.372 µM); in the test on Enterococcus faecalis it was 0.5 µg/mL (≈ 1.43 µM); in the test with Salmonella typhimurium (ATCC 14028, 24 h), 0.13 µg/mL (≈ 0.372 µM); in the test with Enterococcus faecium it was 0.25 µg/mL (≈ 0.715 µM).
